As usually defined, the MIC is the lowest concentration that inhibits growth of the organism. Low values mean a more susceptible organism, high ones a less susceptible organism.

Assay type in all cases: functional
The test system of experiment [1] is Streptococcus pneumoniae. Nature of the experiment: Antimicrobial activity against Streptococcus pneumoniae BSF-11524 isolate with erm(B) and L4 mutation. In outline: (§1)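 MIC by agar dilution per CLSI guidelines, also by Etest. Pneumococci grown at 37°C in 5% CO2 on Mueller-Hinton agar with 5% horse blood. Interpreted with CLSI breakpoints; for telithromycin ≤1 μg/ml susceptible, 2 μg/ml intermediate, ≥4 μg/ml resistant.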

Experiment [2] deals with Streptococcus pneumoniae. Nature of the experiment: Antimicrobial activity against Streptococcus pneumoniae PC13 transformants. The method in brief: as §1
Experiment [3] concerns Streptococcus pneumoniae. Nature of the experiment: Antimicrobial activity against Streptococcus pneumoniae PC13 isolate with erm(B) mutation. The method in brief: as §1
In experiment [4] the test system is Streptococcus pneumoniae. Put plainly: Antimicrobial activity against Streptococcus pneumoniae PC13 isolate with L4 mutation. In outline:
as §1

Experiment [5] relates to Streptococcus pneumoniae. Put plainly: Antimicrobial activity against Streptococcus pneumoniae PC13 isolate with L4 69GTG71 to TPS mutation. The method in brief:
as §1

In experiment [6] the test system is Streptococcus pneumoniae. Put plainly: Antimicrobial activity against Streptococcus pneumoniae R6 transformants. In outline: as §1
Experiment [7] deals with Streptococcus pneumoniae. Put plainly: Antimicrobial activity against Streptococcus pneumoniae R6 with L4 mutation. The method in brief: as §1
Experiment [8] relates to Streptococcus pneumoniae. Put plainly: Antimicrobial activity against Streptococcus pneumoniae R6 with L4 69GTG71 to TPS mutation. The method in brief: as §1

In brackets after ≈: the same amount, converted by molar mass.

For the molecule `CC[C@H]1OC(=O)[C@H](C)[C@@H](O[C@H]2C[C@@](C)(OC)[C@@H](O)[C@H](C)O2)[C@H](C)[C@@H](O[C@@H]2O[C@H](C)C[C@H](N(C)C)[C@H]2O)[C@](C)(OC)C[C@@H](C)C(=O)[C@H](C)[C@@H](O)[C@]1(C)O` [CLARITHROMYCIN], the MIC with Streptococcus pneumoniae [1] was greater than 256 µg/mL; with Streptococcus pneumoniae [2], greater than 256 µg/mL; in the experiment on Streptococcus pneumoniae [3] it was greater than 256 µg/mL; against Streptococcus pneumoniae [4], greater than 256 µg/mL; with Streptococcus pneumoniae [5] it was greater than 256 µg/mL; against Streptococcus pneumoniae [6], 0.06 µg/mL (≈ 0.0802 µM). Besides, the MIC against Streptococcus pneumoniae [7] and against Streptococcus pneumoniae [8] was 24 µg/mL (≈ 32.1 µM) in each case.
Turning to `CCC[C@@H]1C[C@@H](C(=O)N[C@@H]([C@H]2O[C@H](SC)[C@H](O)[C@@H](O)[C@H]2O)[C@H](C)Cl)N(C)C1` [CLINDAMYCIN], the minimum inhibitory concentration (MIC) in the experiment on Streptococcus pneumoniae [1] was greater than 256 µg/mL; against Streptococcus pneumoniae [2] it was greater than 256 µg/mL; in the experiment with Streptococcus pneumoniae [3] it was greater than 256 µg/mL; against Streptococcus pneumoniae [4], greater than 256 µg/mL; in the experiment with Streptococcus pneumoniae [5] it was greater than 256 µg/mL; against Streptococcus pneumoniae [6], 0.06 µg/mL (≈ 0.141 µM). Further, the MIC against Streptococcus pneumoniae [7] is 0.125 µg/mL (≈ 0.294 µM); against Streptococcus pneumoniae [8], 0.094 µg/mL (≈ 0.221 µM).
On to `O=C(N[C@H](CO)[C@H](O)c1ccc([N+](=O)[O-])cc1)C(Cl)Cl` [CHLORAMPHENICOL], for which the MIC in the experiment on Streptococcus pneumoniae [1] stood at 2 µg/mL (≈ 6.19 µM); against Streptococcus pneumoniae [2] it was 12 µg/mL (≈ 37.1 µM); in the experiment with Streptococcus pneumoniae [3] it was 12 µg/mL (≈ 37.1 µM); against Streptococcus pneumoniae [4] it was 12 µg/mL (≈ 37.1 µM); against Streptococcus pneumoniae [5] it was 12 µg/mL (≈ 37.1 µM); in the experiment with Streptococcus pneumoniae [6] it was 1.5 µg/mL (≈ 4.64 µM). Moreover, the MIC against Streptococcus pneumoniae [7] and in the experiment on Streptococcus pneumoniae [8] was 2 µg/mL (≈ 6.19 µM) throughout.
`CN(C)[C@@H]1C(O)=C(C(N)=O)C(=O)[C@@]2(O)C(O)=C3C(=O)c4c(O)cccc4[C@@](C)(O)[C@H]3C[C@@H]12` [TETRACYCLINE]: the MIC against Streptococcus pneumoniae [1] was 12 µg/mL (≈ 27 µM); with Streptococcus pneumoniae [2], 12 µg/mL (≈ 27 µM); with Streptococcus pneumoniae [3], 8 µg/mL (≈ 18 µM); against Streptococcus pneumoniae [4], 12 µg/mL (≈ 27 µM); against Streptococcus pneumoniae [5] it was 8 µg/mL (≈ 18 µM); in the experiment with Streptococcus pneumoniae [6], 0.094 µg/mL (≈ 0.212 µM). Moreover, the MIC turned out to be 0.094 µg/mL (≈ 0.212 µM) against Streptococcus pneumoniae [7] and 0.06 µg/mL (≈ 0.135 µM) against Streptococcus pneumoniae [8].
In the case of `CC[C@H]1OC(=O)[C@H](C)[C@@H](O[C@H]2C[C@@](C)(OC)[C@@H](O)[C@H](C)O2)[C@H](C)[C@@H](O[C@@H]2O[C@H](C)C[C@H](N(C)C)[C@H]2O)[C@](C)(O)C[C@@H](C)CN(C)[C@H](C)[C@@H](O)[C@]1(C)O` [AZITHROMYCIN], the MIC was greater than 256 µg/mL against Streptococcus pneumoniae [1]; greater than 256 µg/mL in the experiment with Streptococcus pneumoniae [2]; greater than 256 µg/mL against Streptococcus pneumoniae [3]; greater than 256 µg/mL against Streptococcus pneumoniae [4]; greater than 256 µg/mL in the experiment with Streptococcus pneumoniae [5]; 0.25 µg/mL (≈ 0.334 µM) in the experiment on Streptococcus pneumoniae [6]. Besides, the MIC against Streptococcus pneumoniae [7] and in the experiment on Streptococcus pneumoniae [8] was greater than 256 µg/mL in each case.
With `CC[C@H]1OC(=O)[C@H](C)C(=O)[C@H](C)[C@@H](O[C@@H]2O[C@H](C)C[C@H](N(C)C)[C@H]2O)[C@](C)(OC)C[C@@H](C)C(=O)[C@H](C)[C@H]2N(CCCCn3cnc(-c4cccnc4)c3)C(=O)O[C@]12C` [TELITHROMYCIN], the MIC with Streptococcus pneumoniae [1] is greater than 256 µg/mL; against Streptococcus pneumoniae [2], 0.06 µg/mL (≈ 0.0739 µM); in the experiment on Streptococcus pneumoniae [3], 1 µg/mL (≈ 1.23 µM); against Streptococcus pneumoniae [4], greater than 256 µg/mL; against Streptococcus pneumoniae [5] it was greater than 256 µg/mL; in the experiment with Streptococcus pneumoniae [6], 0.015 µg/mL (≈ 0.0185 µM). Besides, the minimal inhibitory concentration (MIC) with Streptococcus pneumoniae [7] and in the experiment with Streptococcus pneumoniae [8] was 0.12 µg/mL (≈ 0.148 µM) throughout.
Regarding `CC[C@H]1OC(=O)[C@H](C)[C@@H](O[C@H]2C[C@@](C)(OC)[C@@H](O)[C@H](C)O2)[C@H](C)[C@@H](O[C@@H]2O[C@H](C)C[C@H](N(C)C)[C@H]2O)[C@](C)(O)C[C@@H](C)C(=O)[C@H](C)[C@@H](O)[C@]1(C)O` [ERYTHROMYCIN], the MIC is greater than 256 µg/mL with Streptococcus pneumoniae [1]; greater than 256 µg/mL with Streptococcus pneumoniae [2]; greater than 256 µg/mL against Streptococcus pneumoniae [3]; greater than 256 µg/mL in the experiment on Streptococcus pneumoniae [4]; greater than 256 µg/mL in the experiment on Streptococcus pneumoniae [5]; 0.094 µg/mL (≈ 0.128 µM) against Streptococcus pneumoniae [6]. Besides, the MIC against Streptococcus pneumoniae [7] and with Streptococcus pneumoniae [8] was greater than 256 µg/mL each time.

(Values after ChEMBL document CHEMBL1142089, “High-level telithromycin resistance in a clinical isolate of Streptococcus pneumoniae” (2007).)
